From ChEMBL document CHEMBL1125914, “Activity of acyclic 6-(phenylselenenyl)pyrimidine nucleosides against human immunodeficiency viruses in primary lymphocytes” (J Med Chem, 1991)

Columns and labels:
Nucleic Acid = assay: Inhibitory activity against DNA polymerase-alpha derived from peripheral blood mononuclear cells; set-up: species or system Homo sapiens
Method in brief: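 Selectivity counter-screen against DNA polymerase α purified from human PBM cells. Median inhibitory concentration derived from the concentration-response curve by the Chou–Talalay median-effect method.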

[1] = Antiviral activity against human peripheral blood mononuclear cells, infected with HIV-2(strain ROD-2); format: functional
Method in brief: (§1)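 Human PBM cells were infected with HIV-1 strain LAV or HIV-2 strain ROD-2. On day 6 after infection, virus in the cell supernatant was quantitated by reverse transcriptase assay using poly(rA)n-oligo(dT)12-18 as template-primer. EC50 was derived from the concentration-response curve by the Chou–Talalay median-effect method.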

[2] = The compound was tested for toxicity in peripheral blood mononuclear cells; format: functional, Homo sapiens
Vero [3] = assay: Antiviral activity against Vero cells, infected with HSV-1; format: functional, cell-based; details: Chlorocebus sabaeus
Method in brief: (§2)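 Plaque reduction assay in Vero cells infected with HSV-1 strain F. Median effective concentration taken from the concentration-response curve by the Chou–Talalay median-effect method.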

[4] = Antiviral activity against human peripheral blood mononuclear cells, infected with HIV-1(strain LAV); format: functional; method in brief: as §1
[5] = The compound was tested for toxicity in Vero cells; format: cell-based; details: Chlorocebus sabaeus (African green monkey)
Vero [6] = assay: Antiviral activity against Vero cells, infected with HSV-1.; format: functional, cell-based; details: Chlorocebus sabaeus; method in brief: as §2
[7] = The compound was tested for toxicity in Vero cells.; format: cell-based; details: Chlorocebus sabaeus (African green monkey)
[8] = Antiviral activity against human peripheral blood mononuclear cells, infected with HIV-1(strain LAV).; format: functional
Method in brief: (§3)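 Primary human PBM cells infected with virus and exposed to compound. Virus in cell supernatant was quantified on day 6 post-infection by reverse transcriptase assay using poly(rA)n-oligo(dT)12-18 template-primer on disrupted virions. EC50 derived from the concentration-response curve by the Chou–Talalay median-effect method.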

[9] = The compound was tested for toxicity in peripheral blood mononuclear cells.; format: functional, Homo sapiens
[10] = Antiviral activity against human peripheral blood mononuclear cells, infected with HIV-2(strain ROD-2).; format: functional; method in brief: as §3
[11] = biological target: T1, Human immunodeficiency virus type 1 reverse transcriptase (Human immunodeficiency virus 1, UniProt Q72547); assay: Inhibition of HIV-1 reverse transcriptase.
[12] = biological target: T1, Human immunodeficiency virus type 1 reverse transcriptase; assay: Inhibition of HIV-1 reverse transcriptase recombinant p66

Row | SMILES | IC50 (Nucleic Acid) | EC50 [1] | IC50 [2] | EC50 (Vero [3]) | EC50 [4] | IC50 [5] | EC50 (Vero [6]) | IC50 [7] | EC50 [8] | IC50 [9] | EC50 [10] | IC50 [11] | IC50 [12]
1 | O=c1[nH]c(=O)n(COCCO)c([Se]c2ccccc2)c1F | > 100 µM | 9.1 µM | > 100 µM | > 100 µM | 2 µM | 25.7 µM | – | – | – | – | – | – | –
2 | O=c1[nH]c(=O)n(COCCO)cc1Br | – | – | – | – | – | – | > 100 µM | > 100 µM | > 100 µM | 100 µM | – | – | –
3 | Cc1c(Sc2ccccc2)n(COCCO)c(=O)[nH]c1=O [HEPT] | > 100 µM | – | – | – | – | – | > 100 µM | > 100 µM | 5.3 µM | > 100 µM | > 100 µM | 17.5 µM | –
4 | O=c1ccn(COCCO)c(=O)[nH]1 | – | – | > 100 µM | > 100 µM | > 100 µM | > 100 µM | – | – | – | – | – | – | –
5 | Cc1c([Se]c2ccccc2)n(COCCO)c(=S)[nH]c1=O | > 100 µM | 5.8 µM | > 100 µM | > 100 µM | 2.8 µM | 60.7 µM | – | – | – | – | – | – | –
6 | Cc1cn(COCCO)c(=O)[nH]c1=O | – | – | – | – | – | – | > 100 µM | > 100 µM | > 100 µM | > 100 µM | – | – | –
7 | Cc1cn(COCCO)c(=S)[nH]c1=O | – | – | – | – | – | – | > 100 µM | > 100 µM | > 100 µM | > 100 µM | – | – | –
8 | O=c1[nH]c(=O)n(COCCO)cc1F | – | – | – | – | – | – | > 100 µM | > 100 µM | > 100 µM | 67 µM | – | – | –
9 | Cc1c([Se]c2ccccc2)n(COCCO)c(=O)[nH]c1=O | > 100 µM | 25.6 µM | > 200 µM | > 100 µM | 0.96 µM | > 100 µM | – | – | – | – | – | – | –
10 | O=c1[nH]c(=O)n(COCCO)cc1Cl | – | – | – | – | – | – | > 100 µM | > 100 µM | > 100 µM | – | – | – | –
11 | O=c1[nH]c(=O)n(COCCO)c([Se]c2ccccc2)c1Cl | > 100 µM | 7.9 µM | > 100 µM | > 100 µM | 3.1 µM | 7.5 µM | – | – | – | – | – | – | –
12 | O=c1[nH]c(=O)n(COCCO)c([Se]c2ccccc2)c1Br | > 100 µM | 2 µM | > 100 µM | > 100 µM | 3.7 µM | 8.2 µM | – | – | – | – | – | – | –
13 | Cc1cn([C@H]2C[C@H](N=[N+]=[N-])[C@@H](CO)O2)c(=O)[nH]c1=O [ZIDOVUDINE] | > 100 µM | < 0.002 µM | > 100 µM | > 100 µM | 0.004 µM | 26 µM | – | – | – | – | – | – | < 0.1 µM
14 | O=c1cc([Se]c2ccccc2)n(COCCO)c(=O)[nH]1 | > 100 µM | 9.6 µM | > 100 µM | > 200 µM | 13 µM | > 100 µM | – | – | – | – | – | – | –
